Measurements taken from ChEMBL document CHEMBL1144642, “Antiproliferative activity of 2-alkyl-4-halopiperidines and 2-alkyl-4-halo-1,2,5,6-tetrahydropyridines in solid tumor cell lines” (2007).

The compounds below were run on WiDr (assay: Antiproliferative activity against human WiDr cells after 48 hrs by SRB assay). Settings: not given.
Format: functional
Method in brief: (§1)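 NCI protocol, SRB read-out after 48 h continuous drug exposure. GI50, TGI and LC50 derived; 100 μM was the top concentration tested, with TGI and LC50 reported only when under 100 μM. GI50 values are means of two to four experiments ± standard deviation.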
`Cc1ccc(S(=O)(=O)N2CC[C@@H](Cl)C[C@@H]2CC(C)C)cc1` gave a GI50 of 22 µM. With `CCCCCCCC1C=C(Cl)CCN1S(=O)(=O)c1ccc(C)cc1` (centres undefined) the GI50 was 50 µM. `Cc1ccc(S(=O)(=O)N2CCC(Cl)=CC2C2CCCCC2)cc1` (centres undefined) gave a GI50 of 24 µM. `Cc1ccc(S(=O)(=O)N2CCC(Cl)=CC2c2ccccc2)cc1` (centres undefined) was tested, and the GI50 was 18 µM, the LC50 (50% lethal concentration) was 91 µM and the TGI was 77 µM. For `Cc1ccc(S(=O)(=O)N2CC[C@@H](Br)C[C@@H]2CC(C)C)cc1`, the GI50 was 14 µM. Work on `Cc1ccc(S(=O)(=O)N2CC[C@@H](Br)C[C@@H]2C2CCCCC2)cc1` yielded a GI50 of 14 µM. `Cc1ccc(S(=O)(=O)N2CC[C@@H](Br)C[C@@H]2c2ccccc2)cc1` gave a GI50 of 36 µM. With `Cc1ccc(S(=O)(=O)N2CC[C@@H](Br)C[C@@H]2Cc2ccccc2)cc1` the GI50 was 37 µM. `Cc1ccc(S(=O)(=O)N2CC=C(Br)CC2)cc1` was tested, and the GI50 was > 100 µM. `Cc1ccc(S(=O)(=O)N2CCC(Br)=CC2CC(C)C)cc1` (centres undefined) gave a GI50 of 16 µM. `Cc1ccc(S(=O)(=O)N2CCC(Br)=CC2C2CCCCC2)cc1` (centres undefined) showed a GI50 of 18 µM. `Cc1ccc(S(=O)(=O)N2CCC(Br)=CC2c2ccccc2)cc1` (centres undefined) showed a GI50 of 29 µM. In the case of `Cc1ccc(S(=O)(=O)N2CCC(Br)CC2)cc1`, the GI50 is reported as > 100 µM. In the case of `Cc1ccc(S(=O)(=O)N2CC[C@@H](Cl)C[C@@H]2C2CCCCC2)cc1`, the GI50 is reported as 15 µM. For `Cc1ccc(S(=O)(=O)N2CC[C@@H](Cl)C[C@@H]2c2ccccc2)cc1`, the GI50 was 37 µM. `Cc1ccc(S(=O)(=O)N2CC[C@@H](Cl)C[C@@H]2Cc2ccccc2)cc1` was tested, and the GI50 was 20 µM. For `CCCCCCC[C@H]1C[C@H](Cl)CCN1S(=O)(=O)c1ccc(C)cc1`, the GI50 was 54 µM. With `Cc1ccc(S(=O)(=O)N2CCC(Cl)CC2)cc1` the GI50 was > 100 µM. `Cc1ccc(S(=O)(=O)N2CCC(Br)=CC2Cc2ccccc2)cc1` (centres undefined) was tested, and the GI50 was 24 µM and the TGI was 71 µM. For `CCCCCCC[C@H]1C[C@H](Br)CCN1S(=O)(=O)c1ccc(C)cc1`, the GI50 was > 100 µM. With `Cc1ccc(S(=O)(=O)N2CC=C(Cl)CC2)cc1` the GI50 was > 100 µM. For `Cc1ccc(S(=O)(=O)N2CCC(Cl)=CC2Cc2ccccc2)cc1` (centres undefined), the GI50 was 3.3 µM, the LC50 (50% lethal concentration) was 79 µM and the TGI was 14 µM. `CCCCCCCC1C=C(Br)CCN1S(=O)(=O)c1ccc(C)cc1` (centres undefined) gave a GI50 of 40 µM. Work on `Cc1ccc(S(=O)(=O)N2CCC(Cl)=CC2CC(C)C)cc1` (centres undefined) yielded a GI50 of 21 µM.

What follows are compounds tested on SW1573 (assay: Antiproliferative activity against human SW1573 cells after 48 hrs by SRB assay). Settings: SW1573, 48 h.
Format: functional
Method in brief: as §1
Compound `Cc1ccc(S(=O)(=O)N2CC[C@@H](Cl)C[C@@H]2CC(C)C)cc1` has a GI50 of 19 µM. `CCCCCCCC1C=C(Cl)CCN1S(=O)(=O)c1ccc(C)cc1` (centres undefined) showed a GI50 of 49 µM. Compound `Cc1ccc(S(=O)(=O)N2CCC(Cl)=CC2C2CCCCC2)cc1` (centres undefined) has a GI50 of 62 µM. `Cc1ccc(S(=O)(=O)N2CCC(Cl)=CC2c2ccccc2)cc1` (centres undefined) was tested, and the GI50 was 16 µM, the LC50 was 87 µM and the TGI was 37 µM. With `Cc1ccc(S(=O)(=O)N2CC[C@@H](Br)C[C@@H]2CC(C)C)cc1` the GI50 was 22 µM. `Cc1ccc(S(=O)(=O)N2CC[C@@H](Br)C[C@@H]2C2CCCCC2)cc1` was tested, and the GI50 was 82 µM. `Cc1ccc(S(=O)(=O)N2CC[C@@H](Br)C[C@@H]2c2ccccc2)cc1` was tested, and the GI50 was > 100 µM. With `Cc1ccc(S(=O)(=O)N2CC[C@@H](Br)C[C@@H]2Cc2ccccc2)cc1` the GI50 was 73 µM. In the case of `Cc1ccc(S(=O)(=O)N2CC=C(Br)CC2)cc1`, the GI50 is reported as > 100 µM. `Cc1ccc(S(=O)(=O)N2CCC(Br)=CC2CC(C)C)cc1` (centres undefined) showed a GI50 of 26 µM. In the case of `Cc1ccc(S(=O)(=O)N2CCC(Br)=CC2C2CCCCC2)cc1` (centres undefined), the GI50 is reported as 65 µM. `Cc1ccc(S(=O)(=O)N2CCC(Br)=CC2c2ccccc2)cc1` (centres undefined) gave a GI50 of 54 µM. For `Cc1ccc(S(=O)(=O)N2CCC(Br)CC2)cc1`, the GI50 was > 100 µM. Work on `Cc1ccc(S(=O)(=O)N2CC[C@@H](Cl)C[C@@H]2C2CCCCC2)cc1` yielded a GI50 of 53 µM. In the case of `Cc1ccc(S(=O)(=O)N2CC[C@@H](Cl)C[C@@H]2c2ccccc2)cc1`, the GI50 is reported as > 100 µM. In the case of `Cc1ccc(S(=O)(=O)N2CC[C@@H](Cl)C[C@@H]2Cc2ccccc2)cc1`, the GI50 is reported as 12 µM and the TGI is reported as 66 µM. In the case of `CCCCCCC[C@H]1C[C@H](Cl)CCN1S(=O)(=O)c1ccc(C)cc1`, the GI50 is reported as > 100 µM. In the case of `Cc1ccc(S(=O)(=O)N2CCC(Cl)CC2)cc1`, the GI50 is reported as > 100 µM. `Cc1ccc(S(=O)(=O)N2CCC(Br)=CC2Cc2ccccc2)cc1` (centres undefined) gave a GI50 of 21 µM and a TGI of 78 µM. With `CCCCCCC[C@H]1C[C@H](Br)CCN1S(=O)(=O)c1ccc(C)cc1` the GI50 was > 100 µM. `Cc1ccc(S(=O)(=O)N2CC=C(Cl)CC2)cc1` was tested, and the GI50 was > 100 µM. For `Cc1ccc(S(=O)(=O)N2CCC(Cl)=CC2Cc2ccccc2)cc1` (centres undefined), the GI50 was 6.6 µM. `CCCCCCCC1C=C(Br)CCN1S(=O)(=O)c1ccc(C)cc1` (centres undefined) was tested, and the GI50 was 49 µM. Compound `Cc1ccc(S(=O)(=O)N2CCC(Cl)=CC2CC(C)C)cc1` (centres undefined) has a GI50 of 31 µM.

These compounds were tested on WiDr (assay: Cell cycle arrest in human WiDr cells assessed as accumulation at G2/M phase at 20 uM after 24 hrs relative to control). Settings: not given.
Format: functional
Method in brief: (§2)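 Cells seeded at 0.7–1 × 10⁶ per well and left 24 h, then exposed 24 h to 10 or 20 μM beside untreated controls. Trypsinized, fixed in ice-cold 70% ethanol overnight at −20 °C, treated with RNAse and propidium iodide 30 min at 37 °C in the dark. DNA content read by flow cytometry (25,000 cells/sample); G2/M percentage compared with control.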
With `Cc1ccc(S(=O)(=O)N2CCC(Cl)=CC2Cc2ccccc2)cc1` (centres undefined) the Activity was 81%.

Each compound was assayed on SW1573 (assay: Cell cycle arrest in human SW1573 cells assessed as accumulation at G2/M phase at 20 uM after 24 hrs relative to control). Settings: not given.
Format: functional
Method in brief: as §2
`Cc1ccc(S(=O)(=O)N2CCC(Cl)=CC2Cc2ccccc2)cc1` (centres undefined) gave an Activity of 38%.

Each compound was assayed on A2780 (assay: Antiproliferative activity against human A2780 cells after 48 hrs by SRB assay). Settings: A2780, 48 h.
Format: functional
Method in brief: as §1
`Cc1ccc(S(=O)(=O)N2CC[C@@H](Cl)C[C@@H]2CC(C)C)cc1` gave a GI50 of 36 µM. Compound `CCCCCCCC1C=C(Cl)CCN1S(=O)(=O)c1ccc(C)cc1` (centres undefined) has a GI50 of 92 µM. With `Cc1ccc(S(=O)(=O)N2CCC(Cl)=CC2C2CCCCC2)cc1` (centres undefined) the GI50 was 39 µM. `Cc1ccc(S(=O)(=O)N2CCC(Cl)=CC2c2ccccc2)cc1` (centres undefined) showed a GI50 of 17 µM, an LC50 (50% lethal concentration) of 86 µM and a TGI of 42 µM. In the case of `Cc1ccc(S(=O)(=O)N2CC[C@@H](Br)C[C@@H]2CC(C)C)cc1`, the GI50 is reported as 39 µM. For `Cc1ccc(S(=O)(=O)N2CC[C@@H](Br)C[C@@H]2C2CCCCC2)cc1`, the GI50 was > 100 µM. In the case of `Cc1ccc(S(=O)(=O)N2CC[C@@H](Br)C[C@@H]2c2ccccc2)cc1`, the GI50 is reported as > 100 µM. `Cc1ccc(S(=O)(=O)N2CC[C@@H](Br)C[C@@H]2Cc2ccccc2)cc1` gave a GI50 of 63 µM. `Cc1ccc(S(=O)(=O)N2CC=C(Br)CC2)cc1` was tested, and the GI50 was > 100 µM. In the case of `Cc1ccc(S(=O)(=O)N2CCC(Br)=CC2CC(C)C)cc1` (centres undefined), the GI50 is reported as 36 µM. With `Cc1ccc(S(=O)(=O)N2CCC(Br)=CC2C2CCCCC2)cc1` (centres undefined) the GI50 was 44 µM. In the case of `Cc1ccc(S(=O)(=O)N2CCC(Br)=CC2c2ccccc2)cc1` (centres undefined), the GI50 is reported as 49 µM. With `Cc1ccc(S(=O)(=O)N2CCC(Br)CC2)cc1` the GI50 was > 100 µM. `Cc1ccc(S(=O)(=O)N2CC[C@@H](Cl)C[C@@H]2C2CCCCC2)cc1` showed a GI50 of 72 µM. `Cc1ccc(S(=O)(=O)N2CC[C@@H](Cl)C[C@@H]2c2ccccc2)cc1` was tested, and the GI50 was > 100 µM. Work on `Cc1ccc(S(=O)(=O)N2CC[C@@H](Cl)C[C@@H]2Cc2ccccc2)cc1` yielded a GI50 of 19 µM and a TGI of 50 µM. For `CCCCCCC[C@H]1C[C@H](Cl)CCN1S(=O)(=O)c1ccc(C)cc1`, the GI50 was > 100 µM. With `Cc1ccc(S(=O)(=O)N2CCC(Cl)CC2)cc1` the GI50 was > 100 µM. `Cc1ccc(S(=O)(=O)N2CCC(Br)=CC2Cc2ccccc2)cc1` (centres undefined) gave a GI50 of 27 µM and a TGI of 77 µM. For `CCCCCCC[C@H]1C[C@H](Br)CCN1S(=O)(=O)c1ccc(C)cc1`, the GI50 was > 100 µM. With `Cc1ccc(S(=O)(=O)N2CC=C(Cl)CC2)cc1` the GI50 was > 100 µM. For `Cc1ccc(S(=O)(=O)N2CCC(Cl)=CC2Cc2ccccc2)cc1` (centres undefined), the GI50 was 4.8 µM. `CCCCCCCC1C=C(Br)CCN1S(=O)(=O)c1ccc(C)cc1` (centres undefined) was tested, and the GI50 was > 100 µM. For `Cc1ccc(S(=O)(=O)N2CCC(Cl)=CC2CC(C)C)cc1` (centres undefined), the GI50 was 35 µM.

What follows are compounds tested on SW1573 (assay: Cell cycle arrest in human SW1573 cells assessed as accumulation at G2/M phase at 10 uM after 24 hrs relative to control). Settings: not given.
Format: functional
Method in brief: as §2
In the case of `Cc1ccc(S(=O)(=O)N2CCC(Cl)=CC2Cc2ccccc2)cc1` (centres undefined), the Activity is reported as 25%.

Each compound was assayed on WiDr (assay: Cell cycle arrest in human WiDr cells assessed as accumulation at G2/M phase at 10 uM after 24 hrs relative to control). Settings: not given.
Format: functional
Method in brief: as §2
`Cc1ccc(S(=O)(=O)N2CCC(Cl)=CC2Cc2ccccc2)cc1` (centres undefined) was tested, and the Activity was 53%.
